In brackets after ≈: the same amount, converted by molar mass. Entries after “also recorded” stand apart in the source; their conditions may differ.
Legend:
human recombinant ATX [1] = molecular target: T1, human recombinant ATX (Homo sapiens, UniProt Q13822); assay: ATX inhibition, hydrolysis of nucleotide substrate pNP-TMP; type: biochemical; settings: 1 mM pNP-TMP, 4 nM human rATX
How it was run: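 Purified FLAG-tagged human ATX from the Sf9 baculovirus system was run with nucleotide substrate pNP-TMP in triplicate wells. Absorbance at 405 nm read every 2 min for 1 h; triplicate means recorded and percent activity derived from the 1 h point.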

LPAR1 = LPAR1 (Homo sapiens, UniProt Q92633); assay: LPA1 receptor antagonism, calcium mobilization in LPA1 RH7777 cells; type: cell-based; settings: for LPAR1 inhibitory activity: result in words
How it was run: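 Stably LPA1-overexpressing rat hepatoma RH7777 cells, kept in DMEM, 10% FBS, 2 mM L-glutamine, 250 μg/mL G418, 37 °C, 5% CO2. Plated at 5 × 10^4 cells/well on poly-L-lysine overnight, serum-deprived 4 h in Krebs buffer (pH 7.4), loaded 30 min with 4.5 μg/mL Fura-2AM. Compound dose range tested with and without LPA 18:1 at its EC50 concentration. Fluorescence 340/510 and 380/510 nm every 3.42 s for 70 s. Triplicate mean ratios normalized to LPA Emax; IC50 from variable-slope fit.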

log P = type: physicochemical
human recombinant ATX [2] = molecular target: T1, human recombinant ATX; assay: ATX inhibition, hydrolysis of FRET substrate FS-3; type: biochemical; settings: for Mechanism: FS-3 0 to 10 μM, inhibitor at 0, 0.5 × IC50 or 2 × IC50
How it was run: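 Human ATX, C-terminal FLAG-tagged, expressed in Sf9 cells by baculovirus and purified on anti-FLAG beads. Fluorescence (485/528 nm) read every 2 min for 1 h. Percent activity taken at 1 h; IC50 (±SD) interpolated from a variable-slope Hill fit.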

Water solubility = type: physicochemical
[3] = IC50 (nM ± SD) vs FS-3, 1 μM FS-3, 4 nM human rATX, 1 h
[4] = Experimental pIC50, -log IC50, ATX enzyme inhibition
[5] = IC50 (nM) ATX enzyme, QSAR data set, compounds of this study

Chain of LPAR1 (Q92633 whole entry, species assumed): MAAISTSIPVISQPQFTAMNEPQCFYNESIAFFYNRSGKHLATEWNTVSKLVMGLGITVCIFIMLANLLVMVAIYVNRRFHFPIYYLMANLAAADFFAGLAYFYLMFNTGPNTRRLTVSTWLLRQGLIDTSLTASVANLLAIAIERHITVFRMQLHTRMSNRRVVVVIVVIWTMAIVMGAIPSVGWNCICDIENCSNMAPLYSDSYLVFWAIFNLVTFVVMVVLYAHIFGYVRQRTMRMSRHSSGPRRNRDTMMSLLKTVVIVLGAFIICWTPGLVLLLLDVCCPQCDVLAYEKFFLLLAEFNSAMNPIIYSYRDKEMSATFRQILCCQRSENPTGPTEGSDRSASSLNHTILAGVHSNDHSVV

| SMILES | pNP-TMP inhibition (human recombinant ATX [1]) | LPAR1 inhibitory activity (LPAR1) | logP (log P) | Mechanism (human recombinant ATX [2]) | IC50 (human recombinant ATX [2]; [3]) [nM] | solubility (Water solubility) [µg/mL] | IC50 (human recombinant ATX [2]; [4]) [nM] | IC50 (human recombinant ATX [2]; [5]) [nM] | IC50 (LPAR1) [nM] |
| --- | --- | --- | --- | --- | --- | --- | --- | --- | --- |
| CS(=O)(=O)N(c1cc(C(=O)Nc2cc(F)c(F)c(F)c2)c(Cl)cc1Cl)C1CCOCC1 [Compound 10, 2,4-dichloro-5-(N-(tetrahydro-2H-pyran-4-yl)-methylsulfonamido)-N-(3,4,5-trifluorophenyl)-benzamide] | none | neither compound 10 nor compound 11 showed any LPAR1 inhibitory activity; also recorded: no LPAR1 inhibitory activity | 3.2 | Competitive | 220 ± 14.7 | > 100 | – | – | – |
| CS(=O)(=O)N(c1cc(C(=O)Nc2cc(F)c(Cl)c(F)c2)c(Cl)cc1Cl)C1CCOCC1 [Compound 11, 2,4-dichloro-N-(4-chloro-3,5-difluorophenyl)-5-(N-(tetrahydro-2H-pyran-4-yl)-methylsulfonamido)-benzamide] | none | neither compound 10 nor compound 11 showed any LPAR1 inhibitory activity; also recorded: no LPAR1 inhibitory activity | 3.68 | Competitive | 219 ± 25.2 | > 100 | 219 | 219 | – |
| N#CC(c1ccc(F)c(C(=O)Nc2cc(F)c(F)c(F)c2)c1)N1CCOCC1 (stereo not drawn) [Compound 14, 5-(cyano(morpholino)methyl)-2-fluoro-N-(3,4,5-trifluorophenyl)-benzamide] | none | – | 2.91 | – | > 1000 | 50 (≈ 127 µM) | – | ≥ 1000 | > 1000 |
| O=C(Nc1cc(F)c(F)c(F)c1)c1cc(C(C(=O)O)N2CCOCC2)ccc1F (stereo not drawn) [Compound 15, 2-(4-fluoro-3-((3,4,5-trifluorophenyl)-carbamoyl)-phenyl)-2-morpholinoacetic acid] | none | – | 2.44 | – | > 1000 | > 100 | > 1000 | ≥ 1000 | > 1000 |

From article PMC8163515 (Bioorganic chemistry, 2020)
